Calb FLC: C. albicans growth inhibition with fluconazole, primary screen, CaCi-2 strain, Alamar Blue fluorescence; C. albicans CaCi-2 (fluconazole-resistant clinical isolate) + fluconazole, 48 h; growth inhibition, % (test concentration not listed); hit rate 0.57% among 300,000; AID 1979, 2009;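 active means growth inhibition above about 58% in most replicates, limit read from the data, passing the limit was not always enough; inconclusive means exactly half the replicates above a set limit; inactive means most replicates below a set limit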;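 further: all wells also contain fluconazole at 8 µg/ml as a sub-toxic cotreatment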
Mdm2 MdmX PPI: inhibitors of human Mdm2-MdmX association, primary screen, cell-based, luminescence, split luciferase, SaOS-2, uHTS; Protein Mdm4 (Homo sapiens) + E3 ubiquitin-protein ligase Mdm2 (Homo sapiens), …; SaOS-2 split-luciferase Mdm2/MdmX complementation; inhibition, % at 8 µM; hit rate 3% among 330,000; AID 485346, 2010;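 active means inhibition of at least 50% at 8 µM in the primary screen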
SKKanGAS inh: S. pyogenes SKKanGAS growth inhibitors in kanamycin, primary screen, streptokinase expression inhibitor project, SKKanGAS strain, BacTiter-Glo luminescence; AID 1662, 2009; 6 h; inhibition, % at 7.5 µM; hit rate 1.3% among 300,000;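 active means mean replicate score, as percent of positive control median, at least 50; inconclusive means mean below 50 but one replicate at or above 50; inactive means mean and every replicate below 50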;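 further: strain carries kanamycin resistance gene driven by streptokinase promoter and grows in 40 µg/ml kanamycin; loss of luminescence reflects streptokinase promoter inhibition or plain growth inhibition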
CSC inhib: cancer stem cell viability inhibitors, primary screen, luminescence; cancer stem cell-like cells viability; hit rate 1.1% among 300,000; inhibition, % at 7.5 µM; AID 2717, 2010; in the data active means inhibition above about 75%; inconclusive means no clear call, values can overlap the other calls; tested in HMLE shEcad cells
Beta apoptosis: inhibitors of cytokine-induced beta cell apoptosis, primary screen, luminescence. INS-1E cytokine-induced death, ATP luminescence, 48 h; percent of positive-control rescue, neutral wells zero. hit rate 0.8% among 300,000. protection from apoptosis, % (concentration not given with the values). AID 435005, 2010;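 active means Every replicate reaches about 75%, or at least half do and their mean reaches it too, limit read from the data; inconclusive means At least half of replicates reach the limit but their mean does not; inactive means Under half of replicates reach the limit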;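 further: higher means more ATP so stronger rescue from cytokine killing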
T cruzi repl: inhibitors of intracellular T. cruzi growth, primary screen, luminescence, NIH3T3 host cells. T. cruzi beta-gal in NIH3T3, 90 h. inhibition, % (no concentration beside the values). hit rate 1.4% among 300,000. AID 1885, 2009;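 active means mean inhibition across valid replicates above about 55%, limit read from the data; inconclusive means mean below that limit but half or more replicates reach it; inactive means mean below it, under half of replicates reach it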;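 further: signal also drops with host cell toxicity which is not excluded here; higher percent means less beta-gal luminescence so fewer parasites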
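Read-out: Parasite load inhibition, % | Test system: Mouse NIH/3T3 fibroblasts infected with β-gal-expressing T. cruzi Tulahuen C4 | Amount: 5,000 cells/well | Medium: DMEM, 2% fetal bovine serum | Signal: GalScreen β-gal luminescence, detergent lysis, 60 min | Timing: 3 h attach, ≥90 h co-culture | Also added: Tulahuen C4 trypomastigotes, 5000/well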
Mdm2-MdmX conf: Mdm2-MdmX complex disruptors, retested hits, confirmation, luminescence, single concentration; shares compounds with Mdm2 MdmX PPI; Mdm2-MdmX binding, luminescent assay; inhibition, % at 8 µM; hit rate 55% among 10,000; in the data active means inhibition above about 40%
Full FLuc ctr: full-length luciferase signal inhibition, confirmation, counter-screen for Mdm2/MdmX interaction inhibitor project, cell-based, single concentration, SaOS-2. shares compounds with Mdm2 MdmX PPI. SaOS-2 full-length luciferase counterscreen, luminescence. inhibition, % at 8 µM. hit rate 77% among 6,200;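 active means mean inhibition at 8 µM reaching about 37%, which flags the compound as non-specific, limit read from the data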;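 further: p53-null SaOS-2 cells with luciferase driven by a doxycycline-inducible promoter; compound on cells about two nights before reading with doxycycline added after day one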
Each line names hits and unclear results; the compound was inactive in the other large screens (follow-up assays come after a bar, where shown). In the library only some 5.7% were active in any assay of this set; here they are far more common.

O=C1Nc2cccnc2N(C(=O)CCl)c2ccccc21	Mdm2 MdmX PPI 67.9 | Mdm2-MdmX conf 50.0 | Full FLuc ctr inactive
CC(OC(=O)COc1ccccc1Cc1ccccc1)C(=O)N(C)c1ccccc1 (stereo not drawn)	none (no result: CSC inhib)
COc1cc(C(=O)NCCCCCCNC(=O)c2cc(OC)c(OC)c(OC)c2)cc(OC)c1OC	Mdm2 MdmX PPI 52.4 | Mdm2-MdmX conf inactive
O=C(Cn1nnc(-c2ccccc2NC(=O)c2ccccc2F)n1)NCc1ccco1	Mdm2 MdmX PPI 50 (no result: Beta apoptosis) | Mdm2-MdmX conf inactive
O=C(Cc1ccccc1)NS(=O)(=O)c1ccc(N=NN2CCOCC2)cc1	Mdm2 MdmX PPI 87 (no result: SKKanGAS inh) | Mdm2-MdmX conf inactive
CCCn1ncc(CN2CCC(C(=O)Nc3cccc(-c4cccc(F)c4)c3)CC2)c1C	Mdm2 MdmX PPI 87, T cruzi repl 57 (no result: Beta apoptosis) | Mdm2-MdmX conf 46 | Full FLuc ctr 71
COCCN1CC(CNC(=O)c2cc(COc3ccccc3SC)on2)CC1=O (stereo not drawn)	none
CCCn1c(=O)c(C(=O)Nc2ccccc2C(=O)OCC)c(O)c2ccccc21	none (no result: CSC inhib, T cruzi repl)
O=C1NC[C@H](c2ccccc2)OC(=O)[C@@H](Cc2ccc(F)cc2)C/C=C\C[C@H]1CC(=O)N(CCO)Cc1ccccc1	Mdm2 MdmX PPI 85 (no result: Calb FLC, SKKanGAS inh, T cruzi repl) | Mdm2-MdmX conf 79 | Full FLuc ctr 51
C=CCc1cccc(/C=N/NC(=O)c2ccc3nc[nH]c3c2)c1O	Mdm2 MdmX PPI 67, CSC inhib 94, Beta apoptosis 84 | Mdm2-MdmX conf 52 | Full FLuc ctr inactive
Cc1cc(C)cc(NC2=NC3(CCCCC3)N=C(N)N2)c1	Mdm2 MdmX PPI 59 | Mdm2-MdmX conf 53 | Full FLuc ctr 73
O=S(=O)(CCSc1ccccn1)c1nc2ccccc2s1	Mdm2 MdmX PPI 80 | Mdm2-MdmX conf 48 | Full FLuc ctr 39
CCC(C)NCCOCCOc1cc(C)c(Cl)c(C)c1 (stereo not drawn)	T cruzi repl inconclusive
N#Cc1c(-c2ccc(Br)cc2)cc(-c2cccnc2)nc1N	Calb FLC inconclusive
CC1(C)N=C(N)N=C(N)N1c1ccc(Oc2ccc(Cl)cc2)c(Cl)c1	Mdm2 MdmX PPI 67.1, SKKanGAS inh 93.9, CSC inhib 89.3, T cruzi repl 55.5 | Mdm2-MdmX conf 50.0 | Full FLuc ctr 87.8
Cc1cc(N)n2ncc(-c3ccc(Cl)cc3)c2n1	none
COC(=O)c1ccc(C2=NOC(C)(c3nnc(Cc4ccccc4)o3)C2)cc1 (stereo not drawn)	none
O=C(Cc1ccccc1)Nc1ccc(-c2nnc(-c3ccco3)o2)cc1	none
O=C(COC(=O)CNS(=O)(=O)c1ccccc1)Nc1ncc(Cl)cc1Cl	none (no result: Calb FLC, SKKanGAS inh, CSC inhib, T cruzi repl)
ClC(Cl)(Cl)c1nc2ccccc2n2nncc12	Mdm2 MdmX PPI 77 | Mdm2-MdmX conf 60 | Full FLuc ctr inactive
CC(Oc1cccc(Br)c1)C(=O)NNC(=O)c1ccccn1 (stereo not drawn)	Mdm2 MdmX PPI 72 (no result: Calb FLC, SKKanGAS inh, T cruzi repl) | Mdm2-MdmX conf 61 | Full FLuc ctr inactive
Cc1cccc(C)c1NC(=O)Cn1cnc2c(=O)n(C)c(=O)n(C)c21	none
O=C(N=Nc1c(O)[nH]c2ccccc12)c1cc(NS(=O)(=O)c2cccs2)cc(NS(=O)(=O)c2cccs2)c1	Mdm2 MdmX PPI 77 | Mdm2-MdmX conf inactive | Full FLuc ctr 80
CN(C(=O)c1ccc(NC(=O)Cc2ccc([N+](=O)[O-])cc2)cc1)C1CCCC1	none (no result: Calb FLC, SKKanGAS inh, T cruzi repl)
CCN1C(=O)c2cccc3c(NC(=O)c4ccc(OC)c(OC)c4)ccc1c23	Mdm2 MdmX PPI 54 (no result: Beta apoptosis) | Mdm2-MdmX conf inactive
